The target in assay [1] is T1, Poa1p (Saccharomyces cerevisiae, UniProt P38218).
T1 sequence (P38218 1-177): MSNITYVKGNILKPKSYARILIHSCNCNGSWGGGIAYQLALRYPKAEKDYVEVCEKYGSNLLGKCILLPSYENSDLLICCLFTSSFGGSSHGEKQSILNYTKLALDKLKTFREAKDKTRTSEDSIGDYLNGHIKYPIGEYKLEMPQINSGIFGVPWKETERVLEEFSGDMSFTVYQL
Description: Inhibition of Appr1p phosphatase activity of Poa1p. In kind it is biochemical. Summed up:
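Candidate inhibitors were first surveyed at 10 mM under two conditions: 8 nM Poa1p with 26 nM Appr1p for 1 h, and 35 nM Poa1p with 5 μM Appr1p for 2 h. IC50 was then obtained by titrating inhibitor concentration with 35 nM Poa1p and 5 μM Appr1p for 2 h. Readout was radiolabeled Appr1p conversion, separated by TLC.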

The subject of assay [2] is Hal2p. Description: Appr1p phosphatase and pAp phosphatase assay, steady-state kinetics of Hal2p. In kind it is biochemical, Saccharomyces cerevisiae. The following applies: for Km / kcat: substrate of Hal2p, 30°C, pH 7.5.
Assay [3] deals with T1, Poa1p. The experiment in a line: Appr1p phosphatase assay, steady-state kinetics of Poa1p. Format: biochemical.
Assay [4] concerns Hal2p. Description: Inhibition of Appr1p phosphatase activity of Hal2p. In kind it is biochemical, Saccharomyces cerevisiae. The following applies: Appr1p well below KM; data not shown. Summed up:
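Purified His6-Hal2p at 104 nM was mixed with 5 nM Appr1p and each potential inhibitor at 10 mM. Incubation lasted long enough to convert ~50% of substrate without inhibitor. Labeled product was resolved by PEI-cellulose TLC and quantified by phosphorimaging.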

The target of assay [5] is T1, Poa1p. Description: KI for ADP-ribose by the method of Dixon. Format: biochemical. Summed up:
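Ap*pr1p hydrolysis by 43 nM Poa1p at four fixed Appr1p concentrations (1–25 μM) with ADP-ribose 0–300 μM. Initial-rate inverses plotted against [ADP-ribose]; resulting slopes replotted against 1/[Appr1p]. KI derived from the secondary slope (KM/(Vmax·KI)) using known KM and Vmax for Appr1p. All fits by linear regression.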

Assay [6] relates to yeast crude extracts. Description: Appr1p processing activity of yeast crude extracts. In kind it is biochemical, Saccharomyces cerevisiae. The conditions noted are these: for extract amount by which Appr1p is 50% processed: 17 nM Ap*pr1p, 1 h, 30°C. Summed up:
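Yeast strains (BY4741 background: wild type, poa1, hal2, and the double deletion) were grown to A600 1.0, washed in cold water, stored at −70°C and lysed with glass beads. Extracts were assayed in 5-fold serial dilutions (starting 16, 29, 23 and 21 μg respectively) with 17 nM Ap*pr1p for 1 h at 30°C. Reactions were phenol:chloroform-treated and resolved on PEI-cellulose TLC.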

Where [7] appears, read: read-out: Inhibition in survey at 10 mM competitor (IC50), 10 mM competitor, 8 nM Poa1p, 26 nM Appr1p, 1 h, and 35 nM Poa1p, 5 μM Appr1p, 2 h.
Setting [8] is: substrate of Poa1p, 30°C, pH 7.5, 21 nM Poa1p.

Where two headings read alike, the source gives them in different places.

As usually defined, the IC50 is the concentration needed to halve the response being measured. By Km is commonly meant the substrate concentration at which the rate is half of its maximum. A word on the kcat: it is the maximal rate divided by the concentration of active sites. For orientation: Ki means the dissociation constant of the complex between target and ligand, obtained from inhibition or displacement. A low value points to a stronger hold on the target.

As to `Nc1ncnc2c1ncn2[C@@H]1O[C@H](COP(=O)(O)OP(=O)(O)O)[C@@H](O)[C@H]1O` [ADP], in assay [1] (35 nM Poa1p, 5 μM Appr1p, 2 h), the IC50 was over 10 mM.

Regarding `Nc1ncnc2c1ncn2[C@@H]1O[C@H](COP(=O)(O)O)[C@@H](OP(=O)(O)O)[C@H]1O` [pAp], the “preference of Hal2p for pAp relative to Appr1p” value in assay [2] (as measured by kcat/KM values) is recorded as 10^4 fold. In assay [2], the Km was determined as 0.1 µM and the kcat turned out to be 0.9 s⁻¹. Also, the “Poa1p phosphatase activity on substrate (in words)” value in assay [3] (conditions where a turnover of 0.005 min^−1 (0.3% of the activity with Appr1p) should be easily observed) is given as “no detectable activity”. In addition, in assay [1] (setting [7]), the IC50 was over 10 mM. Moreover, in assay [4], the “Inhibition of Appr1p phosphatase activity of Hal2p (in words)” value (from here on “Inhibition … of Hal2p (in words)”) is reported as “inhibited”.

Consider `Nc1ncnc2c1ncn2[C@@H]1O[C@H](CO)[C@@H](O)[C@H]1OP(=O)(O)O` [2′pA], for which, in assay [1] (setting [7]), the IC50 is over 10 mM.

As to `Nc1ncnc2c1ncn2[C@@H]1O[C@H](CO)[C@@H](OP(=O)(O)O)[C@H]1O` [3′pA], in assay [1] (35 nM Poa1p, 5 μM Appr1p, 2 h), the IC50 is over 10 mM. Besides, the “Inhibition … of Hal2p (in words)” value in assay [4] was “inhibited”.

`O=P(O)(O)O[C@H]1O[C@H](CO)[C@@H](O)[C@H](O)[C@H]1O` [glucose-1p]: in assay [1] (setting [7]), the IC50 was over 10 mM.

With `O=P(O)(O)O[C@H]1O[C@H](CO)[C@@H](O)[C@H]1O` [ribose-1p], the IC50 in assay [1] (setting [7]) was over 10 mM.

On to `NC(=O)c1ccc[n+]([C@@H]2O[C@H](COP(=O)([O-])OP(=O)(O)OC[C@H]3O[C@@H](n4cnc5c(N)ncnc54)[C@H](O)[C@@H]3O)[C@@H](O)[C@H]2O)c1` [NAD], for which the midpoint of inhibition in assay [1] (35 nM Poa1p, 5 μM Appr1p, 2 h), the IC50, lay at 1.5 mM.

In assay [5] (43 nM Poa1p, varied Appr1p and ADP-ribose (0–300 μM), Dixon plot), `Nc1ncnc2c1ncn2[C@@H]1O[C@H](COP(=O)(O)OP(=O)(O)OC[C@H]2OC(O)[C@H](O)[C@@H]2O)[C@@H](O)[C@H]1O` (stereo partly drawn) [ADPR, ADP-ribose] gave a Ki of 0.017 mM. Also, the mode of inhibition result in assay [5] (plots of inverse initial rates versus inhibitor concentration) is reported as “classical competitive inhibition”. The molecule also showed an IC50 in assay [1] (35 nM Poa1p, 5 μM Appr1p, 2 h) of 0.03 mM. In assay [4], the “Inhibition … of Hal2p (in words)” value was “inhibited”.

For `O=C[C@H](O)[C@H](O)[C@H](O)COP(=O)(O)O` [ribose-5p, ribose 5-phosphate], the IC50 in assay [1] was over 10 mM. In assay [4], the “Inhibition … of Hal2p (in words)” value is given as “inhibited”.

Consider `Nc1ccn([C@@H]2O[C@H](CO)[C@@H](OP(=O)(O)O)[C@H]2O)c(=O)n1` [3′pC], for which, in assay [1] (setting [7]), the IC50 is over 10 mM.

On to `Nc1ccn([C@@H]2O[C@H](CO)[C@@H](O)[C@H]2OP(=O)(O)O)c(=O)n1` [2′pC], for which, in assay [1] (35 nM Poa1p, 5 μM Appr1p, 2 h), the IC50 is over 10 mM.

`NC(=O)c1ccc[n+]([C@H]2O[C@@H](COP(=O)([O-])OP(=O)(O)OC[C@H]3O[C@@H](n4cnc5c(N)ncnc54)[C@H](OP(=O)(O)O)[C@@H]3O)[C@H](O)[C@@H]2O)c1` [NADP] returned an IC50 in assay [1] (35 nM Poa1p, 5 μM Appr1p, 2 h) of 2 mM. Also, the “Inhibition … of Hal2p (in words)” value in assay [4] was “inhibited”.

As to `Nc1ncnc2c1ncn2[C@@H]1O[C@H](COP(=O)(O)OP(=O)(O)OC[C@H]2O[C@H](OP(=O)(O)O)[C@H](O)[C@@H]2O)[C@@H](O)[C@H]1O` [Appr1p, ADP-ribose-1″-phosphate], the Km came to 74 µM in assay [2] and 2.8 µM in assay [3] (setting [8]). In addition, the kcat in assay [2] was determined as 0.0533 s⁻¹; in assay [3] (setting [8]), 0.0283 s⁻¹. Besides, the “preference of Poa1p for Appr1p relative to pAp” value in assay [3] (as measured by observed rates) is reported as “at least 340 fold”. Also, the “kcat/KM difference in favor of Poa1p over Hal2p” value in assay [3] (substrate Appr1p) is on record as 14 fold. Moreover, the “lower KM of Poa1p relative to Hal2p” value in assay [3] (substrate Appr1p) is recorded as about 25 fold. The “extract amount by which Appr1p is 50% processed” value amounted to 1.2 µg in assay [6] (hal2-Δ extract); 33 µg in assay [6] (poa1-Δ extract); 20 µg in assay [6] (poa1-Δ, hal2-Δ double mutant extract); 1.8 µg in assay [6] (wild-type extract).

`Nc1nc2c(ncn2[C@@H]2O[C@H](CO)[C@@H](OP(=O)(O)O)[C@H]2O)c(=O)[nH]1` [3′pG]: the IC50 in assay [1] (setting [7]) was over 10 mM. Moreover, the “Inhibition of phosphatase activity remaining in poa1-Δ extract (in words)” value in assay [6] (poa1-Δ extract, data not shown) is “inhibited”.

With `O=C[C@H](O)COP(=O)(O)O` [glyceraldehyde-3p], the IC50 in assay [1] (setting [7]) was over 10 mM.

On to `Nc1ncnc2c1ncn2[C@@H]1O[C@H](COP(=O)(O)OP(=O)(O)OC[C@H]2O[C@@H](n3cnc4c(N)ncnc43)[C@H](O)[C@@H]2O)[C@@H](O)[C@H]1O` [AppA], for which 1 mM corresponded to half-maximal inhibition in assay [1] (35 nM Poa1p, 5 μM Appr1p, 2 h) (IC50).

Regarding `Nc1nc2c(ncn2[C@@H]2O[C@H](CO)[C@@H](O)[C@H]2OP(=O)(O)O)c(=O)[nH]1` [2′pG], the IC50 in assay [1] (setting [7]) was over 10 mM. Further, the “Inhibition … of Hal2p (in words)” value in assay [4] is listed as “inhibited”.

As for `O=P(O)(O)OC[C@H]1OC(O)(CO)[C@@H](O)[C@@H]1O` (stereo partly drawn) [fructose-6p], the IC50 in assay [1] (setting [7]) is over 10 mM.

As for `Nc1ncnc2c1ncn2[C@@H]1O[C@H](COP(=O)(O)O)[C@@H](O)[C@H]1O` [5′pA, AMP], in assay [1] (setting [7]), the IC50 was over 10 mM.

The values above are taken from publication PMC548356 (Nucleic Acids Research, 2005).
